Screens (PubChem BioAssay)
A selection: hits, their analogues and other compounds. The true share with any hit is near 3%.
Wnt bcat act: activates Wnt/beta-catenin signaling in a reporter cell assay; activation, % at 9.35 µM; activator, plate reader; 1.2% of 300,000 active; in the data active means activation above about 30%, passing the limit was not always enough
NSD2 inh: blocks human histone methyltransferase NSD2 | O96028 | NSD2 peptide methylation, AlphaScreen, 120 min | inhibition, % at 12.5 µM | 0.54% of 310,000 active; in the data active means inhibition above about 50%
esBAF inh: inhibitors of esBAF chromatin remodeling in mouse ES cells; Bmi1-luciferase knock-in reporter, 24 h; 100% = twice the neutral-well signal; reporter increase, % at 12.5 µM; 2% of 350,000 active; AID 602393; in the data active means activation above about 40%;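 further: a rise in the Bmi1 reporter signal indicates esBAF inhibition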
Casp6 inh: caspase-6 (human) enzyme inhibition; P55212; purified caspase-6, Z-VEID-R110 cleavage fluorescence; inhibition, % at 12.5 µM; 0.53% of 350,000 active;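 active means mean inhibition across replicates at least about 35%, with every replicate also reaching that limit, limit read from the data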
Target sequence (P55212 24-179 limits assumed): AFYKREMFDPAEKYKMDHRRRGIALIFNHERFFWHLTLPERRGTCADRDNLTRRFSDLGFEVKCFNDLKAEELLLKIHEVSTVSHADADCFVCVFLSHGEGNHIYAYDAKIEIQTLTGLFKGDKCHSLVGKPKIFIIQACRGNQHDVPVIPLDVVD
Target sequence (P55212 194-293 limits assumed): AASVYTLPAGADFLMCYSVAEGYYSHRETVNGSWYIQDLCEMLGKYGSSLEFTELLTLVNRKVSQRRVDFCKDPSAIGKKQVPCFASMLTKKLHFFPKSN
XiGFP reactiv: activators of X-chromosome reactivation in mouse fibroblasts; XiGFP mouse fibroblasts, % GFP-positive cells imaging, 3 d; cells co-treated with 5-aza-dC sensitizer; scaled so ellipticine positive control = 100%; activation, % at 7.58 µM; 0.055% of 360,000 active; AID 743238;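 active means mean normalized replicate activation at least 10% and every replicate at or above 10%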
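System: 68-5-11 XiGFP fibroblast line | Buffer or medium: DMEM containing 5-aza-dC | Compound: Single point | Times: Compounds 3 days, fix/stain 15 min at room temperature | Benchmarks: Positive control ellipticine, 6 µM final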
MITF act: activators of MITF-driven TRPM1 promoter activity in SK-MEL-5 cells; SK-MEL-5 TRPM1-promoter luciferase, 24 h; % of positive control, neutral wells = 0; activation, % at 12.5 µM; 0.75% of 300,000 active; AID 588334;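 active means mean activation of at least 80% with every replicate also reaching 80%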
AlphaScreen art: AlphaScreen assay artifact in NSD2 counter-screen; shares compounds with NSD2 inh; AlphaScreen artifact counterscreen, preloaded methylated H4 peptide; AC35, µM (highest dose often 10 µM); 9.4% of 1,500 active; AID 1053174; call rule not given here
Large screens that a line does not name were inactive (follow-up assays come after a bar, where shown).

CC1(C)C(=O)Nc2ccccc2N1C(=O)COC(=O)c1cccc(O)c1	none
O=C(COc1ccccc1)N/N=C/c1sc(=O)n(Cc2cccc(C(=O)O)c2)c1Cl	NSD2 inh 62.2 (no result: esBAF inh) | AlphaScreen art inactive
C=CCn1c(C)csc1=Nc1ccc(C(C)=O)cc1	none (no result: esBAF inh)
CCNC(=O)Nc1ccc2c(c1)c(=O)n(C)n2CC=C(C)C	none (no result: MITF act)
Cc1ccc(-c2cnc3c(c2)C(=O)N([C@H](C)CO)C[C@@H](C)[C@H](CN(C)C)O3)cc1	none (no result: Wnt bcat act, NSD2 inh, MITF act)
COc1cc(NC(=O)COC(=O)CNC(=O)c2ccc(C)cc2)c(C)cc1[N+](=O)[O-]	NSD2 inh 58.8 (no result: esBAF inh) | AlphaScreen art inactive
CCC(=O)Nc1ccc2c(c1)OC[C@H](C)N(CC1CCCCC1)C[C@H](C)[C@@H](OC)CN(C)C2=O	none (no result: Wnt bcat act, NSD2 inh, Casp6 inh, MITF act)
O=C(NC1=NCCS1)c1csc2ccccc12	NSD2 inh 70 (no result: Wnt bcat act, Casp6 inh, XiGFP reactiv) | AlphaScreen art inactive
COc1cc(C(=O)N/N=c2/sc3ccccc3n2C)cc(OC)c1OC	none (no result: esBAF inh)
Cn1nc(C(=O)Nc2ccccc2N2CCOCC2)ccc1=O	none
Cc1ccc(S(=O)(=O)/N=C2/NC(=O)/C(=C/c3ccc(Br)o3)S2)cc1	NSD2 inh 70 (no result: Wnt bcat act, esBAF inh, Casp6 inh) | AlphaScreen art inactive
CC(=O)C1=C(O)C(=O)N(Cc2cccnc2)C1c1ccccc1 (configuration not stated)	NSD2 inh 131 (no result: Wnt bcat act, Casp6 inh, XiGFP reactiv) | AlphaScreen art inactive
COCCCN1CCc2[nH]c(=S)[nH]c(=O)c2C1	none (no result: Wnt bcat act, esBAF inh, Casp6 inh, XiGFP reactiv)
O=C(O)c1ccc2nc(-c3ccco3)c(-c3ccco3)nc2c1	NSD2 inh 185.7, Casp6 inh 71.6 | AlphaScreen art inactive
CCCCN(CC)CCNC(=O)CN(C)S(=O)(=O)c1ccc2c(c1)c(=O)n(C)c(=O)n2C	NSD2 inh 61 (no result: Wnt bcat act, Casp6 inh, XiGFP reactiv) | AlphaScreen art inactive
Cc1nc([N+](=O)[O-])c(C(=O)OCc2ccccc2Br)n1C	none (no result: esBAF inh)
COc1ccc(CNC(=O)CCCN2C(=O)NC3(CCCC3)C2=O)cc1	NSD2 inh 58.0 | AlphaScreen art inactive
O=C(CCCN1C(=O)/C(=C/c2cccs2)SC1=S)Nc1ccc(O)c(C(=O)O)c1	NSD2 inh 53 (no result: Wnt bcat act, esBAF inh, Casp6 inh, XiGFP reactiv, MITF act) | AlphaScreen art inactive
CC(CS(=O)(=O)c1ccc2c(c1)NC(=O)CS2)C(=O)NCc1ccccc1Cl (configuration not stated)	NSD2 inh 55 (no result: Casp6 inh) | AlphaScreen art inactive
C/C=C/c1cnc2c(c1)C(=O)N([C@@H](C)CO)C[C@H](C)[C@@H](CN(C)C(=O)Nc1ccc(OC)cc1)O2	none (no result: Wnt bcat act, NSD2 inh, MITF act)
O=C(c1ccccc1)c1cc2ccccc2oc1=O	NSD2 inh 113 (no result: Casp6 inh) | AlphaScreen art inactive
Cc1ccc(S(=O)(=O)c2ccc(Cl)cc2)cc1S(=O)(=O)N1CCOCC1	NSD2 inh 116 (no result: Casp6 inh, XiGFP reactiv, MITF act) | AlphaScreen art inactive
Cc1cc(C(=O)COC(=O)c2ccc(NC(=O)CC#N)cc2)c(C)n1-c1ccc(OC(F)F)cc1	none (no result: NSD2 inh, esBAF inh)
O=C(CN1CCN(S(=O)(=O)c2ccc(Br)cc2)CC1)c1ccc(O)c(O)c1	NSD2 inh 79.7, Casp6 inh 54.8 | AlphaScreen art inactive
CN(c1ccccc1)c1ncnc2c1ncn2C	NSD2 inh 122 | AlphaScreen art inactive
O=C(CN1CCN(c2ccccc2F)CC1)c1ccc(O)c(O)c1	NSD2 inh 94.8 (no result: Casp6 inh) | AlphaScreen art inactive
C[C@@H]1CN([C@H](C)CO)C(=O)c2cc(C#CCN(C)C)cnc2O[C@H]1CN(C)C	none (no result: Wnt bcat act, NSD2 inh, MITF act)
C/C(=N\NS(=O)(=O)c1ccccc1)c1cccc(NC(=O)c2cccc(Cl)c2)c1	none (no result: Wnt bcat act, esBAF inh, Casp6 inh)
O=c1c2ccccc2nc(SCc2cn3ccsc3n2)n1-c1ccccc1	none (no result: Casp6 inh, XiGFP reactiv)
Cc1noc(C)c1NC(=O)Nc1ccc2c(c1)C(=O)N([C@@H](C)CO)C[C@H](C)[C@H](CN(C)Cc1ccncc1)OCCCC[C@@H](C)O2	none (no result: Wnt bcat act, NSD2 inh, MITF act)
